{
  "source": "paper PMC9486889",
  "about": "(Japanese Journal of Clinical Oncology, 2022)",
  "key": {"HDAC10": {"system": "HDAC10", "settings": "cited from earlier work"}, "[1]": {"settings": "pre-clinical study, no reference given; cited from earlier work"}, "HDAC1": {"system": "HDAC1", "settings": "cited from earlier work"}, "HDAC2": {"system": "HDAC2", "settings": "cited from earlier work"}, "[2]": {"experiment": "Cardiovascular assessments", "format": "in vivo, Japanese patients"}, "[3]": {"experiment": "Plasma and urine pharmacokinetics, Cycle 1", "format": "in vivo, Japanese patients", "how_it_was_run": "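Oral 30 or 40 mg BIW. In Cycle 1, plasma was sampled on Days 1 and 25 from pre-dose to 72 h post-dose. Urine was collected in three 24-h intervals after the Day 1 and Day 25 doses. Parent drug and metabolites were measured by LC/MS–MS. The PK population received ≥1 Cycle 1 dose and had ≥1 measured post-dose concentration.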"}, "HDAC3": {"system": "HDAC3", "settings": "cited from earlier work"}},
  "data": [
    {"smiles": "Nc1cc(F)ccc1NC(=O)c1ccc(CNC(=O)/C=C/c2cccnc2)cc1", "note": "[HBI-8000, tucidinostat]", "values": [
      {"measurement": "Inhibition of HDAC activity", "setting": "HDAC10", "result": "selectively inhibits"},
      {"measurement": "Effect on cardiovascular system including changes in QTc prolongation", "setting": "[1]", "result": "did not induce any effect"},
      {"measurement": "Inhibition of HDAC activity", "setting": "HDAC1", "result": "selectively inhibits"},
      {"measurement": "Inhibition of HDAC activity", "setting": "HDAC2", "result": "selectively inhibits"},
      {"measurement": "Absolute QTcF >450 ms", "setting": "[2]; 30 mg BIW cohort", "result": "three"},
      {"measurement": "QTcF increase of >30 ms from baseline", "setting": "[2]; 40 mg BIW cohort", "result": "three"},
      {"measurement": "Absolute QTcF prolonged to >500 ms", "setting": "[2]; both cohorts", "result": "none"},
      {"measurement": "QTcF increase >60 ms from baseline", "setting": "[2]; both cohorts", "result": "none"},
      {"measurement": "Administered dose excreted unchanged in urine over the dosing interval, average", "setting": "[3]; 30 mg cohort", "result": 25.3, "unit": "%"},
      {"measurement": "Administered dose excreted unchanged in urine over the dosing interval, average", "setting": "[3]; 40 mg cohort", "result": 21.9, "unit": "%"},
      {"measurement": "half-life", "setting": "[3]; human, plasma, oral, 40 mg, Mean t1/2, 30 and 40 mg, Days 1 and 25", "result": "17.1 to 21.6", "unit": "h"},
      {"measurement": "AUC(0-inf)", "setting": "[3]; human, plasma, po, 30 mg", "result": 4000, "unit": "ng·h/mL"},
      {"measurement": "AUC(0-inf)", "setting": "[3]; human, plasma, po, 40 mg", "result": 7160, "unit": "ng·h/mL"},
      {"measurement": "Tmax", "setting": "[3]; human, plasma, po, 40 mg, Median tmax, single and repeat oral administration, 30 and 40 mg", "result": "2.42 to 5", "unit": "h"},
      {"measurement": "Inhibition of HDAC activity", "setting": "HDAC3", "result": "selectively inhibits"}
    ]}
  ]
}
